Rows were chosen to be rich in hits. Some 3.5% of all compounds tested hit in one or more screens of this group.
MrgX1 antagonist = blocks BAM8-22 activation of human MrgX1 receptor; MRGX1-HEK293 calcium flux, Fluo-4, BAM8-22 antagonism; stronger effect = lower value; B-score at 10 µM; hit rate 1.3% among 310,000; AID 588676;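 active means calcium-response B-score plate-corrected more than 3 library SD below zero, starting fluorescence within 5 deviations, no agonist response on first addition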;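 further: peak minus trough fluorescence over baseline after final BAM8-22 challenge near maximal dose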
Target sequence (Q96LB2 whole entry, looked up): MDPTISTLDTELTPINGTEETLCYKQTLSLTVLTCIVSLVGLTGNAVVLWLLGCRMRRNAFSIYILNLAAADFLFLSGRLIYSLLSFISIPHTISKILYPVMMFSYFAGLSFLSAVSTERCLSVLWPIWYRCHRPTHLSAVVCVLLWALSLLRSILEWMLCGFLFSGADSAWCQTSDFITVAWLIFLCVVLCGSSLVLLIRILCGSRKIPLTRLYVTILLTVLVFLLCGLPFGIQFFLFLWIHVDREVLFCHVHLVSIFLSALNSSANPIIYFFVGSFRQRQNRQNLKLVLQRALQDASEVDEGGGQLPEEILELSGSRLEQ
MrgX1 allo act = human MrgX1 positive allosteric modulation, primary screen | Q96LB2 | MrgX1-HEK293, Fluo-4 calcium flux, FDSS; stronger effect = higher value | B-score at 10 µM | hit rate 0.63% among 310,000 | AID 588675;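 active means plate-corrected calcium response at least 3 library SD above typical, normal starting fluorescence, not activating the receptor alone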;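 further: compound read alongside a low EC10 to EC30 dose of BAM8-22 agonist; peak minus trough fluorescence over baseline measured at the second addition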
MrgX1 agonist = agonists of human MrgX1 receptor; B-score at 10 µM; Q96LB2; hit rate 0.44% among 310,000; MrgX1-HEK293 cells, Fluo-4 calcium fluorescence, agonist mode; stronger effect = higher value;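 active means calcium response B-score plate-corrected fluorescence ratio at least 3 library SD, with starting fluorescence B-score inside 5 SD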
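Assay system: stable human MrgX1 HEK293 cell line. Quantity: 15,000 cells per well. Schedule: cells plated overnight, dye loaded 0.5 h 37 °C, 0.5 h room temperature. Detection: Fluo-4 NW calcium-flux fluorescence, kinetic read. Read-out basis: peak-minus-minimum fluorescence over baseline, converted to B scores. Control set: positive and negative control wells on each plate.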
RGS4 inh = inhibitors of human RGS4; B-score at 10 µM; HEK293 M3R/RGS4 inducible, Fluo-4 calcium flux; stronger effect = higher value; triggered by carbachol at its EC20; hit rate 0.45% among 310,000; AID 463165; P49798;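 active means B-score, a plate-corrected calcium signal, over three deviations above library mean, with baseline fluorescence within five deviations of library mean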;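 further: RGS4 expression induced by doxycycline in cells with stable M3 receptor; B-score is computed from the integrated fluorescence ratio over baseline after carbachol; higher B-score means a larger calcium signal and so more RGS4 inhibition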
Target sequence (P49798 whole entry, looked up): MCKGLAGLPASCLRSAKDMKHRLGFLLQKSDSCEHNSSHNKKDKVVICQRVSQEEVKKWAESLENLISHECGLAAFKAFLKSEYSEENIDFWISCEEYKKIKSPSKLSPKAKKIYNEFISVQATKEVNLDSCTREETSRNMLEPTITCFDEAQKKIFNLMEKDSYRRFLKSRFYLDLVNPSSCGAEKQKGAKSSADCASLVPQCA
RGS4 pot = RGS4 potentiation or activation; HEK293 M3R/inducible RGS4, carbachol calcium flux Fluo4; stronger effect = lower value; B-score at 10 µM; hit rate 0.92% among 310,000; AID 463111;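 active means B-score of the integrated calcium signal more than 4 SD below the library mean, with starting fluorescence not abnormally high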;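 further: negative B-score means reduced calcium response which marks RGS4 activation or potentiation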
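System – HEK293 FlpIn-TREx cells, stable M3R, doxycycline-inducible RGS4 · Reagent – ECmax carbachol challenge · Times – compound preincubation 20 min at room temperature before agonist · Technique – Fluo4 fluorescence kinetic imaging of calcium · Measure – B score of integrated Fluo4 ratio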
MrgX1 PAM conf = reconfirmed allosteric activator of human MrgX1 receptor; MrgX1-HEK293, Fluo-4 calcium fluorescence, FDSS; shares compounds with MrgX1 allo act; activation (ratio percentage), % at 10 µM; hit rate 13% among 1,200;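 active means ratio at least 3 SD above the weak peptide control, stable starting fluorescence, no direct agonism earlier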;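 further: compound followed by low BAM8-22 agonist challenge near EC20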
MrgX1 antag conf = reconfirmed antagonist of human MrgX1 receptor signaling. remaining BAM8-22 calcium response % of control (stronger effect = lower value), % at 10 µM. AID 602420. hit rate 19% among 2,300. MrgX1-HEK293, BAM8-22 calcium flux, Fluo-4; stronger effect = lower value. shares compounds with MrgX1 antagonist;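 active means remaining agonist calcium response no higher than 100% minus 3 SD of agonist-only control wells, with starting fluorescence near control levels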;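 further: agonist BAM8-22 given at a near maximal EC90 to ECmax level; peak minus minimum fluorescence divided by baseline after agonist addition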
HEK293 Ca flux = activity in parental HEK293 cells lacking MrgX1 | hit rate 2% among 4,000 | fluorescence ratio F(max-min)/F0 at 10 µM | Fluo-4 calcium fluorescence, FDSS | shares compounds with MrgX1 antagonist;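 active means duplicate-averaged calcium fluorescence ratio at least three times the standard deviation of buffer wells, a nonspecific response in parental cells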
HEK293 Ca counter = counter-screen for MrgX1 allosteric activators: effect in parental HEK293 cells | hit rate 0.4% among 4,000 | shares compounds with MrgX1 antagonist | fluorescence ratio F(max-min)/F0 at 10 µM | parental HEK293 calcium flux, Fluo-4 fluorescence ratio; stronger effect = higher value;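 active means calcium fluorescence ratio, averaged over duplicates, at least 3 SD of the buffer-well ratio, meaning a nonspecific response in receptor-free cells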;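 further: untransfected parental HEK293 lacking MrgX1 used as counterscreen for MrgX1 allosteric activators; fluorescence change taken during the second addition on a kinetic imager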
HEK293 Ca cntr2 = counter-screen for MrgX1 activators: effect in parental HEK293 cells. shares compounds with MrgX1 antagonist. AID 624115. Fluo-4 calcium fluorescence (FDSS); stronger effect = higher value. hit rate 8.7% among 4,000. fluorescence ratio F(max-min)/F0 at 10 µM;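 active means calcium fluorescence ratio at least three times the spread of buffer wells, meaning a non-specific response in parental cells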
* marks the source's active call; other numbers are inactive results; i = inactive; . = no result shown.

SMILES | MrgX1 antagonist | MrgX1 allo act | MrgX1 agonist | RGS4 inh | RGS4 pot | MrgX1 PAM conf | HEK293 Ca flux | HEK293 Ca counter | HEK293 Ca cntr2 | others
CC(=O)Nc1ccc(S(=O)(=O)N2CCC(c3nc4ccc(C)cc4[nH]3)CC2)cc1 | i | i | i | i | i | . | . | . | .
CCOc1ccc(-c2[nH]ncc2-c2ccccc2)c(O)c1 | i | 13* | i | i | i | 17%* | i | i | i
Cc1cc(C(=O)NNC(=S)Nc2ccccc2)nn1C | i | i | i | i | i | . | . | . | .
CSc1nccc(Nc2ccccc2)c1C#N | i | 16* | i | i | i | 8.6%* | i | i | i
CC(=O)N1CCc2c(sc3c2c(=O)n(Cc2ccccc2)c(=O)n3CC(=O)NCC2CCCO2)C1 (stereo not given) | i | i | i | i | i | . | . | . | .
CC(C)N(C(C)C)S(=O)(=O)c1ccc(Cl)nc1 | i | 7.7* | i | i | i | i | i | i | i
CCOC(=O)c1ccc2c(c1)nc(-c1ccccn1)n2CC | i | 7.6* | i | i | i | i | i | i | i
COc1ccc(-c2csc(NC(=O)C3CSC4(C)CCC(=O)N34)n2)cc1OC (stereo not given) | i | 11* | i | i | i | 9.1%* | i | i | i
CC1=NOC(=O)/C1=C\c1ccc(-c2ccc(Br)cc2)o1 | . | . | . | i | i | . | . | . | .
CN1CCN(CCCNC(=O)c2ccc(/C=C3\Sc4ccccc4N(Cc4ccccc4F)C3=O)cc2)CC1 | . | . | . | i | i | . | . | . | .
COc1ccc(C2CC2/C(C)=N/OC(=O)C2CC2)cc1 (stereo not given) | i | i | i | i | i | . | . | . | .
CN(C)S(=O)(=O)N1CCN(C(=O)c2cccs2)CC1 | i | i | i | i | i | . | . | . | .
COc1cccc(C(=O)NC2CC3CCCC(C2)N3S(=O)(=O)c2ccccc2)c1 (stereo not given) | i | i | i | i | i | . | . | . | .
Cc1cc(Cl)ccc1OC(C)C(=O)Nc1ccc(S(=O)(=O)Nc2cnc3ccccc3n2)cc1 (stereo not given) | -6.7* | 7.6* | i | i | i | i | i | i | i | MrgX1 antag conf=81%*
O=C(c1ccc(N2CCN(C3CC(=O)N(Cc4cccs4)C3=O)CC2)cc1)c1cccnc1 (stereo not given) | -5.1* | 9* | i | i | i | 3.0%* | i | i | i | MrgX1 antag conf=84%*
O=C(COC(=O)/C=C/c1ccc(C(F)(F)F)cc1)NCC1CCCCC1 | i | i | i | i | i | . | . | . | .
COc1ccc(NC(=O)c2cccc(C(=O)Nc3ccc(OC)cc3)n2)cc1 | i | 8.8* | i | i | i | i | i | i | i
COc1ccc(Nc2nc3ccccc3n3nnnc23)cc1 | i | 13* | i | i | i | i | i | i | i
N#Cc1ccccc1S(=O)(=O)N1CCN(S(=O)(=O)c2ccc(Br)c(C(=O)O)c2)CC1 | i | i | i | i | i | . | . | . | .
Cc1ccc(NC(=O)CNc2cccc(C)c2C)c(C)c1 | i | 16* | i | i | i | 9.1%* | i | i | i
CC(O)(C#CCN1CCCCC1)c1ccccc1 (stereo not given) | i | i | i | i | i | . | . | . | .
CC(NC(=O)N1CCN(c2ccccc2F)CC1)c1ccc(F)c(F)c1 (stereo not given) | i | i | i | i | i | . | . | . | .
